The source made the active and inactive calls.

A word on the half-life: it is the time needed for the level to fall by half in the phase considered. A low value points to rapid decline. Broadly, the TD50 is the 50% point of the dose-response relation for the toxic effect studied. Read a high TD50 as harm only at a large dose. For orientation: ED50 means the dose that gives a 50% effect, or the effect in half of the subjects. The low end stands for an effect at a small dose, the high end for a need for a large dose. The NOAEL is the highest tested level that showed no adverse finding.

Data set [1] is described as follows: Half life in Sprague-Dawley rat at 5 mg/kg, iv. It is filed as ADME, organism-based. As to conditions: in vivo. The method, boiled down:
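Pharmacokinetics in Sprague-Dawley rats given a single iv dose of 5 mg/kg or an oral dose of 20 mg/kg.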

Data set [2] deals with Sodium channel protein type 1 subunit alpha (Homo sapiens) (UniProt P35498). As to the kind of experiment: Inhibition of human Nav1.1 expressed in HEK293 cells assessed as half-maximal voltage for steady state activation at 10 uM by whole cell patch-clamp electrophysiology (reference value: -24.69 +/-1.52 mV). It is filed as cell-based. For orientation: The patch-clamp technique gives a direct electrical read-out from membranes.

A short description of data set [3]: Neurotoxicity in ip dosed albino Carworth Farms No. 1 mouse measured at 0.25 hrs by rotarod test. It is filed as toxicity, organism-based. As to conditions: in vivo. On the technique in general: Falling from the rotarod earlier than controls is read as motor impairment.
Data set [4] concerns Rattus norvegicus. Nature of the data set: Toxicity in po dosed Sprague-Dawley rat assessed as changes in respiratory rate administered via gavage. It counts as organism-based. To be noted: in vivo. The method, boiled down: (§1)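 Non-GLP 7-day repeated-dose study in female Sprague-Dawley rats given oral gavage at 20, 60 and 180 mg/kg/day. Endpoints were weight bearing, gait coordination, respiratory rate, relative organ weights, clinical chemistry and gross pathology, with NOAEL determined.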

Another data set relates to CAD. Nature of the data set: Effect on steady state activation of voltage-gated sodium channel in mouse CAD cells at 100 nM to 1 uM by whole cell patch-clamp electrophysiology. It is filed as cell-based. The gist of the method: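 CAD cells were recorded by whole-cell voltage clamp at room temperature with several compound concentrations versus 0.1% DMSO. Activation was assessed from conductance, G = I/(Vm − Vrev), versus command voltage. V1/2 and slope were taken from Boltzmann fits to individual recordings and averaged.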

A further data set relates to Mus musculus. As to the kind of experiment: Anticonvulsant activity in ip dosed corneal kindled seizure mouse model measured after 0.25 hrs. It counts as functional.
Data set [5] concerns the target Sodium channel protein type 9 subunit alpha (Homo sapiens) (UniProt Q15858). Nature of the data set: Inhibition of human Nav1.7 expressed in HEK293 cells assessed as half-maximal voltage for steady state fast-inactivation at 10 uM by whole cell patch-clamp electrophysiology (reference value: -61.11 +/-3.02 mV). It is filed as cell-based.
Data set [6] has as its target Sodium channel protein type 5 subunit alpha (Homo sapiens, UniProt Q14524). As to the kind of experiment: Frequency-dependent inhibition of human Nav1.5 expressed in HEK293 cells assessed as current amplitude at 10 uM by whole cell patch-clamp electrophysiology. It is filed as cell-based. As to conditions: hek293, 10 µM. The gist of the method:
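Stable HEK293 lines expressing hNav1.1, rNav1.3, hNav1.7 or hNav1.5 were recorded by whole-cell voltage clamp at room temperature, with 10 μM compound versus 0.1% DMSO. A 30-pulse train was applied, and the read-out was the fraction of current remaining at the last pulse normalized to the first. Nav1.5 used hyperpolarized protocols.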

The nature of data set [7]: Protective index, ratio of TD50 for neurotoxicity in ip dosed albino Carworth Farms No. 1 mouse to ED50 for anticonvulsant activity in ip dosed MES albino Carworth Farms No. 1 mouse model. It is filed as toxicity, organism-based. As to conditions: in vivo, read-out: Ratio TD50/ED50. The gist of the method: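 Male albino Carworth Farms No. 1 mice were dosed ip. Protective index = TD50/ED50, the ED50 taken from the ip maximal electroshock test.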

The test system of data set [8] is Rattus norvegicus. Nature of the data set: Toxicity in po dosed Sprague-Dawley rat assessed as adverse effects administered via gavage. It is filed as organism-based. As to conditions: in vivo. The method, boiled down: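 Non-GLP 7-day repeated-dose study in female Sprague-Dawley rats, given by oral gavage at 20, 60 and 180 mg/kg/day. Endpoints: weight bearing, gait coordination, respiratory rate, relative organ weights, clinical chemistry and gross pathology, giving a NOAEL. The ratio divides the NOAEL by the oral MES ED50.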

For data set [9], the system named is Rattus norvegicus. Nature of the data set: Toxicity in po dosed Sprague-Dawley rat assessed as coordination in gait administered via gavage. It is filed as organism-based. As to conditions: in vivo. The method, boiled down:
as §1

Sodium channel protein type 9 subunit alpha (Homo sapiens), sequence (Q15858 whole entry, looked up): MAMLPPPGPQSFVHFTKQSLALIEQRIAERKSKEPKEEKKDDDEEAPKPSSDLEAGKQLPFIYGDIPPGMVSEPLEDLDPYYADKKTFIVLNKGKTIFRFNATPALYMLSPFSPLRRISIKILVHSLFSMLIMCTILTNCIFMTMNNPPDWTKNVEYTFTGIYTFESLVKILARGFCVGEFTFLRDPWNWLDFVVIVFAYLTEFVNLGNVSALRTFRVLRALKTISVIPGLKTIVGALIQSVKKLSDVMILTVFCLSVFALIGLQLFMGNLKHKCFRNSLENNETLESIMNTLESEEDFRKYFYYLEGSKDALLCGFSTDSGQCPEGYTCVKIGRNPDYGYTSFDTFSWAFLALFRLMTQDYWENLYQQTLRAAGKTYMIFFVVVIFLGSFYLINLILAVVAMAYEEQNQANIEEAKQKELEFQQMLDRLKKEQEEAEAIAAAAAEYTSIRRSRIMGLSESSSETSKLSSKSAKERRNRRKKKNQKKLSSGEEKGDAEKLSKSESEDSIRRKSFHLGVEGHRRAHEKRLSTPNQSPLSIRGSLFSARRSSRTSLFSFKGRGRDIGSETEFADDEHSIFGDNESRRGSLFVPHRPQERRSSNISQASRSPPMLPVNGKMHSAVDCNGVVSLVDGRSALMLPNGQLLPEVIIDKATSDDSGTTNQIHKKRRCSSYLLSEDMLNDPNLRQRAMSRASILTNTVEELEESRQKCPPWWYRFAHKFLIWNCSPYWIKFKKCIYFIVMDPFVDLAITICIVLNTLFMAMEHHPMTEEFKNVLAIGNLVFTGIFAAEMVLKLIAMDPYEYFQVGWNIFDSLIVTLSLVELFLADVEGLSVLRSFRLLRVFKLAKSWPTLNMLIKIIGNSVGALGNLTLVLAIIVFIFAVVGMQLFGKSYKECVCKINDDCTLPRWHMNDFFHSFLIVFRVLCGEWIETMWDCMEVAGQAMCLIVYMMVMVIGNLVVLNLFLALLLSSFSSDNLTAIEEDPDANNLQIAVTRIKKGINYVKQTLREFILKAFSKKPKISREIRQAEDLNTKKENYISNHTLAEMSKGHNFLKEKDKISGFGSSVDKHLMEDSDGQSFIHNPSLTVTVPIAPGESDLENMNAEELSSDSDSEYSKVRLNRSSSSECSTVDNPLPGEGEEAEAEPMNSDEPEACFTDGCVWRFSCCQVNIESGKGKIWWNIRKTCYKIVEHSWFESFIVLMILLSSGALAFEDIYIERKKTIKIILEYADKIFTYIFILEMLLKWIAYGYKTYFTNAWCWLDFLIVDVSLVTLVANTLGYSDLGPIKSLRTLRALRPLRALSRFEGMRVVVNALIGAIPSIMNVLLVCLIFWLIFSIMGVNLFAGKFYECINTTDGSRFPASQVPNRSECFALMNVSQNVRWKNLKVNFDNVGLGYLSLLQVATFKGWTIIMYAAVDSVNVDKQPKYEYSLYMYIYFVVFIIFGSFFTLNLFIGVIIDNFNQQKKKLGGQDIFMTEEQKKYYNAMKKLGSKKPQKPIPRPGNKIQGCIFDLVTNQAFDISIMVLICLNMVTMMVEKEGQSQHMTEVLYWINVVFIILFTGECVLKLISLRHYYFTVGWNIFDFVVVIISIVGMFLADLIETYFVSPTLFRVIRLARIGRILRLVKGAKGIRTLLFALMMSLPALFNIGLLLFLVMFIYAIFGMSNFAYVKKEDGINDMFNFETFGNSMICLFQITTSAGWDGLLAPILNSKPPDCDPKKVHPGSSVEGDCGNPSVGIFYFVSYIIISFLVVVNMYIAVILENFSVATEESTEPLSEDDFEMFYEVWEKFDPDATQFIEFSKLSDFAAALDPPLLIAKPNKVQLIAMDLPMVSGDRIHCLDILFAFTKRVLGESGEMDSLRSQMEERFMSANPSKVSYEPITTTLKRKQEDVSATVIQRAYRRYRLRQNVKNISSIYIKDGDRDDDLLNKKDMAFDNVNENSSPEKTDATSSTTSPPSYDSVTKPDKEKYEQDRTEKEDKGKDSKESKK
Sodium channel protein type 5 subunit alpha, sequence (Q14524 whole entry): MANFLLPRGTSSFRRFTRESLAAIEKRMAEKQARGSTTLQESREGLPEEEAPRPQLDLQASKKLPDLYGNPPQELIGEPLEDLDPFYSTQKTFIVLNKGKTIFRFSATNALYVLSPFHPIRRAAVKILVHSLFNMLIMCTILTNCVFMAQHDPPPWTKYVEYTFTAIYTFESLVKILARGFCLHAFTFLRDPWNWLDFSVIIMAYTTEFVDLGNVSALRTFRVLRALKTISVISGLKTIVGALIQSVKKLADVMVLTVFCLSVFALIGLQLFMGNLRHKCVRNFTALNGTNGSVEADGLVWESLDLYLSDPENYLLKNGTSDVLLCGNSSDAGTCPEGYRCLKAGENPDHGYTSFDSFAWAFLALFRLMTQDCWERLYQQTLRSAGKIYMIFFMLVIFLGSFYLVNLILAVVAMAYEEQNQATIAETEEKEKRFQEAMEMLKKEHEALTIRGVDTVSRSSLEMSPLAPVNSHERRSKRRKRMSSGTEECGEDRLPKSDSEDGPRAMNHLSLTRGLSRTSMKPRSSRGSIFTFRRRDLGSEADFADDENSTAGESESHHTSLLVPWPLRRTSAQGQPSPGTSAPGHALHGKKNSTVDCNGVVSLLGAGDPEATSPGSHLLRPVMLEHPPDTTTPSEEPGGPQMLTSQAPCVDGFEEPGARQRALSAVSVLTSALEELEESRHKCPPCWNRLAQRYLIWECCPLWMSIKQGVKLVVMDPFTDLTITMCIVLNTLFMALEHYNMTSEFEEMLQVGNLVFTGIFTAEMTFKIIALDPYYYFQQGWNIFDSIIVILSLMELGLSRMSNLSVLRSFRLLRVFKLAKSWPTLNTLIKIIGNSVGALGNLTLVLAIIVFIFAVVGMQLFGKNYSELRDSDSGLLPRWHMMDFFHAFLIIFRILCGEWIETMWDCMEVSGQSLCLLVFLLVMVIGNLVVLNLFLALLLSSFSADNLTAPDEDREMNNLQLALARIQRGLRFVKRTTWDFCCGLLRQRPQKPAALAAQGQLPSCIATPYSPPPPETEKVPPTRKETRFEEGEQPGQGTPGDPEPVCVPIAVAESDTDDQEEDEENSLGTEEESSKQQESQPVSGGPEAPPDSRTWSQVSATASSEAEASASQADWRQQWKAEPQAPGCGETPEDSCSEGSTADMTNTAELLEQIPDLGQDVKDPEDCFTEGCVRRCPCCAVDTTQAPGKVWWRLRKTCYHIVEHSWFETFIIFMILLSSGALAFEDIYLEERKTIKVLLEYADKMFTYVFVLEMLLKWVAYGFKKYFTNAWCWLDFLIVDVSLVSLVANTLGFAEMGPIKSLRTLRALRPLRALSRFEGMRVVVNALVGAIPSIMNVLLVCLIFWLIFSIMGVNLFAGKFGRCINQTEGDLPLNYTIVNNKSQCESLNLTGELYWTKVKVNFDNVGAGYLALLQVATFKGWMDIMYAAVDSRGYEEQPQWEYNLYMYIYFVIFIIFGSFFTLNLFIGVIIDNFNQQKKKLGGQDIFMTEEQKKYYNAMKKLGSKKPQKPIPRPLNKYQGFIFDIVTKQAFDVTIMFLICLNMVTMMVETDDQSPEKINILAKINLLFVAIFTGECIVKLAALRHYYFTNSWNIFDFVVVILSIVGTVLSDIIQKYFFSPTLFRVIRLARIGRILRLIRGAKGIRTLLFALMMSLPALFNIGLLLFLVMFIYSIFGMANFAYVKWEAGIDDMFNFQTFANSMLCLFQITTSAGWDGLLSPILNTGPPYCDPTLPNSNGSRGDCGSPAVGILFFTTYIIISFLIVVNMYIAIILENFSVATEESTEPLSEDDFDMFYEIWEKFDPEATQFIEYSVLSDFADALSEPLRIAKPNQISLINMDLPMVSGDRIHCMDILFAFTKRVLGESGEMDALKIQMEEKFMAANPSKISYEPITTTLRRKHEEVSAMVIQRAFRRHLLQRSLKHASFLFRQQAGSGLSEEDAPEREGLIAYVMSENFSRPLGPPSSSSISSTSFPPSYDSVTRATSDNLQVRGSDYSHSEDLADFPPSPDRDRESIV

In data set [1], `COC[C@@H](NC(C)=O)C(=O)NCc1ccc(Oc2cccc(OC(F)(F)F)c2)cc1` showed a half-life of 105 min. Besides, the V1/2 is -24.4 mV in [2] and -81.3 mV in data set [5]. The TD50 at 0.25 h in data set [3] amounted to 40 mg/kg. Besides, the Activity entry with Rattus norvegicus [4] and with Rattus norvegicus [9] was “Toxic” throughout. For the same compound, the result in the data set on CAD was inactive. For the same compound, the ED50 in the data set with Mus musculus was determined as 41 mg/kg. Moreover, the “inhibition (INH)” value in [6] is “Not Active”. Also, the selectivity ratio in [7] was determined as 6.2. The NOAEL in the data set with Rattus norvegicus [8] came to 60 mg/kg/day.
